Measured values reported in ChEMBL document CHEMBL4715736, “Identification of anticancer agents based on the thieno[2,3-b]pyridine and 1H-pyrazole molecular scaffolds” (2016).

Legend:
Assay type in all cases: functional
SK-MEL-28 = assay: Growth inhibition of human SK-MEL-28 cells assessed as cell growth at 0.01 uM incubated for 48 hrs by sulforhodamine B assay relative to control; details: read-out: Activity
UACC-62 = assay: Growth inhibition of human UACC-62 cells assessed as cell growth at 0.1 uM incubated for 48 hrs by sulforhodamine B assay relative to control; details: read-out: Activity
OVCAR-8 = assay: Growth inhibition of human OVCAR-8 cells incubated for 48 hrs by sulforhodamine B assay; details: for CC50: read-out: LC50 (the source's name)
Outline: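 NCI DTP 60-line human tumour panel. Dose-response curves were run only for ligands active in the initial 10 µM screen. GI50 (concentration giving 50% of maximal inhibition of proliferation) and TGI (concentration giving total growth inhibition) were derived from these curves.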

HL-60(TB) [1] = assay: Growth inhibition of human HL-60(TB) cells assessed as cell growth at 0.01 uM incubated for 48 hrs by sulforhodamine B assay relative to control; details: read-out: Activity
Outline: (§1)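 Screened by the NCI Developmental Therapeutics Program on its panel of 60 human tumour cell lines. Compounds were first tested at a single 10 µM dose, and compounds active there went to dose-response curves. Growth is expressed relative to untreated control (100%). GI50 (50% of maximal proliferation inhibition) and TGI (total growth inhibition) were derived from the dose-response data.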

HL-60(TB) [2] = assay: Growth inhibition of human HL-60(TB) cells assessed as cell growth at 0.1 uM incubated for 48 hrs by sulforhodamine B assay relative to control; details: read-out: Activity; outline: as §1
HL-60(TB) [3] = assay: Growth inhibition of human HL-60(TB) cells assessed as cell growth at 1 uM incubated for 48 hrs by sulforhodamine B assay relative to control; details: read-out: Activity; outline: as §1
HL-60(TB) [4] = assay: Growth inhibition of human HL-60(TB) cells assessed as cell growth at 100 uM incubated for 48 hrs by sulforhodamine B assay relative to control; details: read-out: Activity; outline: as §1
HL-60(TB) [5] = assay: Growth inhibition of human HL-60(TB) cells incubated for 48 hrs by sulforhodamine B assay; outline: as §1
EKVX [6] = assay: Growth inhibition of human EKVX cells assessed as cell growth at 10 uM incubated for 48 hrs by sulforhodamine B assay relative to control; details: read-out: Activity
EKVX [7] = assay: Growth inhibition of human EKVX cells assessed as cell growth at 0.01 uM incubated for 48 hrs by sulforhodamine B assay relative to control; details: read-out: Activity
EKVX [8] = assay: Growth inhibition of human EKVX cells assessed as cell growth at 0.1 uM incubated for 48 hrs by sulforhodamine B assay relative to control; details: read-out: Activity
EKVX [9] = assay: Growth inhibition of human EKVX cells assessed as cell growth at 1 uM incubated for 48 hrs by sulforhodamine B assay relative to control; details: read-out: Activity
EKVX [10] = assay: Growth inhibition of human EKVX cells assessed as cell growth at 100 uM incubated for 48 hrs by sulforhodamine B assay relative to control; details: read-out: Activity
EKVX [11] = assay: Growth inhibition of human EKVX cells incubated for 48 hrs by sulforhodamine B assay

**Q.** `Nc1c(C(=O)Nc2ccccc2)sc2nc3c(cc12)CN(Cc1ccccc1)CC3` was tested. Which growth at 0.01 µM (SK-MEL-28) did it give?
**A.** 100%

**Q.** And the growth at 0.1 µM (UACC-62)?
**A.** 92%

**Q.** What about the GI50 (OVCAR-8) of the same compound?
**A.** 16.8 µM

**Q.** What about the TGI (OVCAR-8) of the same compound?
**A.** > 100 µM

**Q.** And the CC50 (OVCAR-8)?
**A.** > 100 µM

**Q.** Which growth at 0.01 µM (SK-MEL-28) does the source give for `Cc1cccc(NC(=O)c2sc3nc4c(cc3c2N)C(=O)CCC4)c1` here?
**A.** 93%

**Q.** What about the growth at 0.1 µM (UACC-62) of the same compound?
**A.** 72%

**Q.** What about the GI50 (OVCAR-8) of the same compound?
**A.** 0.0171 µM

**Q.** And the TGI (OVCAR-8)?
**A.** ≥ 100 µM

**Q.** What about the CC50 (OVCAR-8) of the same compound?
**A.** > 100 µM

**Q.** With `CCc1ccccc1NC(=O)c1sc2nc3c(cc2c1N)C(=O)CCC3` as the compound, how does the growth at 0.01 µM (HL-60(TB) [1]) read?
**A.** 101%

**Q.** And the growth at 0.01 µM (SK-MEL-28)?
**A.** 88%

**Q.** What about the growth at 0.1 µM (HL-60(TB) [2]) of the same compound?
**A.** 87%

**Q.** And the growth at 1 µM (HL-60(TB) [3])?
**A.** 6%

**Q.** What about the growth at 100 µM (HL-60(TB) [4]) of the same compound?
**A.** -5%

**Q.** And the GI50 (HL-60(TB) [5])?
**A.** 0.304 µM

**Q.** And the LC50 (HL-60(TB) [5])?
**A.** > 100 µM

**Q.** What about the TGI (HL-60(TB) [5]) of the same compound?
**A.** 42 µM

**Q.** What about the GI50 (OVCAR-8) of the same compound?
**A.** 2.52 µM

**Q.** What about the TGI (OVCAR-8) of the same compound?
**A.** > 100 µM

**Q.** What about the CC50 (OVCAR-8) of the same compound?
**A.** > 100 µM

**Q.** What does the source list for `COc1cccc(NC(=O)c2sc3nc4c(cc3c2N)CN(Cc2ccccc2)CC4)c1`?
**A.** growth at 0.01 µM (SK-MEL-28): 97%; growth at 0.1 µM (UACC-62): 89%; GI50 (OVCAR-8): 4.45 µM; TGI (OVCAR-8): 85.2 µM; CC50 (OVCAR-8): > 100 µM

**Q.** `COc1ccc(S(=O)(=O)n2ccc(-c3ccc4c(c3)CCC(C)(C)O4)n2)cc1` was tested. Which growth at 10 µM (EKVX [6]) did it give?
**A.** 51.6%

**Q.** Which results are given for `Cc1ccc(NC(=O)c2sc3nc4c(cc3c2N)C(=O)CCC4)cc1C`?
**A.** growth at 0.01 µM (HL-60(TB) [1]): 99%; growth at 0.01 µM (SK-MEL-28): 99%; growth at 0.1 µM (HL-60(TB) [2]): 105%; growth at 1 µM (HL-60(TB) [3]): 6%; growth at 100 µM (HL-60(TB) [4]): -33%; GI50 (HL-60(TB) [5]): 0.36 µM; LC50 (HL-60(TB) [5]): > 100 µM; TGI (HL-60(TB) [5]): 1.72 µM; GI50 (OVCAR-8): 3.06 µM; TGI (OVCAR-8): > 100 µM; CC50 (OVCAR-8): > 100 µM

**Q.** For `CCc1cccc(C)c1NC(=O)c1sc2nc3c(cc2c1N)C(=O)CCC3`, which growth at 0.01 µM (HL-60(TB) [1]) is on record?
**A.** 96%

**Q.** What about the growth at 0.01 µM (SK-MEL-28) of the same compound?
**A.** 90%

**Q.** What about the growth at 0.1 µM (HL-60(TB) [2]) of the same compound?
**A.** 96%

**Q.** What about the growth at 0.1 µM (UACC-62) of the same compound?
**A.** 88%

**Q.** What about the growth at 1 µM (HL-60(TB) [3]) of the same compound?
**A.** 2%

**Q.** What about the growth at 100 µM (HL-60(TB) [4]) of the same compound?
**A.** -52%

**Q.** And the GI50 (HL-60(TB) [5])?
**A.** 0.319 µM

**Q.** What about the LC50 (HL-60(TB) [5]) of the same compound?
**A.** ≥ 100 µM

**Q.** What about the TGI (HL-60(TB) [5]) of the same compound?
**A.** ≥ 100 µM

**Q.** And the GI50 (OVCAR-8)?
**A.** 2.13 µM

**Q.** And the TGI (OVCAR-8)?
**A.** ≥ 100 µM

**Q.** What about the CC50 (OVCAR-8) of the same compound?
**A.** > 100 µM

**Q.** Which growth at 0.01 µM (SK-MEL-28) does the source give for `Cc1cc(C)c(NC(=O)c2sc3nc4c(cc3c2N)CN(Cc2ccccc2)CC4)c(C)c1` here?
**A.** 97%

**Q.** And the growth at 0.1 µM (UACC-62)?
**A.** 97%

**Q.** And the GI50 (OVCAR-8)?
**A.** 4.72 µM

**Q.** And the TGI (OVCAR-8)?
**A.** > 100 µM

**Q.** What about the CC50 (OVCAR-8) of the same compound?
**A.** > 100 µM

**Q.** Which growth at 0.01 µM (HL-60(TB) [1]) does the source give for `CN1CCc2nc3sc(C(N)=O)c(N)c3c(-c3cccs3)c2C1` here?
**A.** 110%

**Q.** What about the growth at 0.01 µM (EKVX [7]) of the same compound?
**A.** 100%

**Q.** What about the growth at 0.01 µM (SK-MEL-28) of the same compound?
**A.** 106%

**Q.** And the growth at 0.1 µM (HL-60(TB) [2])?
**A.** 104%

**Q.** And the growth at 0.1 µM (EKVX [8])?
**A.** 92%

**Q.** What about the growth at 0.1 µM (UACC-62) of the same compound?
**A.** 105%

**Q.** What about the growth at 1 µM (HL-60(TB) [3]) of the same compound?
**A.** 95%

**Q.** What about the growth at 1 µM (EKVX [9]) of the same compound?
**A.** 91%

**Q.** What about the growth at 10 µM (EKVX [6]) of the same compound?
**A.** 17%

**Q.** And the growth at 100 µM (HL-60(TB) [4])?
**A.** -19%

**Q.** And the growth at 100 µM (EKVX [10])?
**A.** 5%

**Q.** What about the GI50 (HL-60(TB) [5]) of the same compound?
**A.** 2.5 µM

**Q.** What about the LC50 (HL-60(TB) [5]) of the same compound?
**A.** > 100 µM

**Q.** And the TGI (HL-60(TB) [5])?
**A.** 6.97 µM

**Q.** What about the GI50 (EKVX [11]) of the same compound?
**A.** 3.54 µM

**Q.** What about the TGI (EKVX [11]) of the same compound?
**A.** > 100 µM

**Q.** What about the CC50 (EKVX [11]; read-out: LC50 (the source's name)) of the same compound?
**A.** > 100 µM

**Q.** And the GI50 (OVCAR-8)?
**A.** 2.7 µM

**Q.** And the TGI (OVCAR-8)?
**A.** > 100 µM

**Q.** And the CC50 (OVCAR-8)?
**A.** > 100 µM
